Assay outcomes from PubChem.
T cell HTS = modulators of CD8 T cell-vesicle binding, primary screen, mouse 2C CD8+ T cells, flow cytometry; 2C CD8+ T cell-vesicle binding; stronger effect = lower value; response (vesicle binding), % at 7 µM; hit rate 0.068% among 330,000; AID 2052, 2009;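 active = response, share of CD8 T cells binding vesicles, and their 90th percentile fluorescence all below set limits, cut at about 80% in these data, passing the limit was not always enough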;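 note: values below 100% mean blocked vesicle binding to the CD8+ T cells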
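Test system: purified 2C TCR transgenic mouse naive CD8+ T cells. Probe or stimulus: QL9-peptide-loaded Drosophila micro-vesicles bearing Ld, ICAM-1 and B7-1. Incubation: binding step 1.5 h, 37 °C, antibody labelling 20 min, ice. Measured by: flow cytometry of vesicle-bound cells.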
Rtt109 HAT inh = inhibitors of C. albicans Rtt109/Vps75 HAT, primary screen, biochemical, ThioGlo CoA-SH fluorescence, plate reader | purified Rtt109/Vps75, 4 h | inhibition, % at 34.9 µM | hit rate 0.16% among 330,000;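 active = inhibition of at least 50% in every replicate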
NR3A LBD binder = binders of NR3A ligand-binding domain, primary screen, biophysical, differential scanning fluorimetry, uHTS; Glutamate receptor ionotropic, NMDA 3A (GRIN3A) ligand-binding domain; NR3A LBD differential scanning fluorimetry, Tm shift; 0% = protein alone, 100% = glycine-bound protein; Tm shift relative to glycine control, % at 25 µM; hit rate 2.5% among 340,000;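 active = melting temperature shift of at least 10% of the positive control shift, at one fixed dose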
JMJD2C inh = inhibitors of GASC-1 histone demethylase, primary screen, biochemical, fluorescence, DELFIA europium; Lysine-specific demethylase 4C (Homo sapiens), Q9H3R0; GST-JMJD2C(1-420) H3K9me3 demethylation; inhibition, % at 2.35 µM; hit rate 0.069% among 330,000; AID 2099, 2009;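 active = more than half of a compound's replicate wells show inhibition beyond 50%, single wells judged on their own value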;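 note: signal counts dimethyl H3K9 product captured on neutravidin plate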
Target sequence (Q9H3R0 1-420 limits assumed): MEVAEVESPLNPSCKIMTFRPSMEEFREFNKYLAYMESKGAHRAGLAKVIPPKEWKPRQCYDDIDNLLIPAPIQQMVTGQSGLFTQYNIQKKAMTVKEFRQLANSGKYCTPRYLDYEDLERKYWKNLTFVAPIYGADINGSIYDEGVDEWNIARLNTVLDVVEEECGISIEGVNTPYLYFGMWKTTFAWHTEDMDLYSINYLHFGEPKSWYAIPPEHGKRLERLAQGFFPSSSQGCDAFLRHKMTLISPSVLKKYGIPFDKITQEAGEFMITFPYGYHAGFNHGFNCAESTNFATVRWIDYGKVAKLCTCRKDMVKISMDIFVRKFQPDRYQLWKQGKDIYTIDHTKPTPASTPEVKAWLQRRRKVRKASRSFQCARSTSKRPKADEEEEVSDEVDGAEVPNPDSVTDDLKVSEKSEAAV
A number is an active result; n = inactive; x = no result given. A selection: hits, their analogues and other compounds. The true share with any hit is near 2.8%.

SMILES	T cell HTS	Rtt109 HAT inh	NR3A LBD binder	JMJD2C inh
CCc1ccccc1NC(=O)CN1CCN(C(=O)CN2C(=O)NC3(CCCCC3C)C2=O)CC1 (stereo unspecified)	x	n	21	x
C/C(=N\Nc1cc(-c2ccccc2)nc(-c2ccccc2)n1)c1ccc(O)c(C)c1	n	n	28	n
Cc1nc2sc(C(c3cccc(F)c3)N3CCC(O)CC3)c(O)n2n1 (stereo unspecified)	n	n	10	n
O=C(Nc1ccc(/C=C/c2nc3ccccc3o2)cc1)c1cccc(C(F)(F)F)c1	n	n	17	n
O=C(Nc1ccc(S(=O)(=O)Nc2cnc3ccccc3n2)cc1)c1cccc(OC(F)F)c1	n	n	10.6	n
Cc1ccc(S(=O)(=O)N/N=C/c2cccc([N+](=O)[O-])c2)cc1	n	n	n	n
COc1ccc(/C=N/NC(=O)c2cc3c(ccc4ccccc43)o2)cc1OC	n	n	20.1	n
O=C(NC(=S)Nc1nc(-c2ccccc2)cs1)c1cccs1	n	n	28	n
CCOC(=O)c1ccc(-c2ccc(/C=N/NC(=O)CN(c3ccccc3Br)S(C)(=O)=O)o2)cc1	n	n	11.9	n
CCOC(=O)c1sc(=S)n(C)c1NC(=O)c1ccc(F)cc1	n	n	n	n
O=C(Nc1ccc(F)cc1F)NC1CCCCCCC1	n	n	n	n
Cc1ccc(Cl)cc1NC(=O)Nc1cccs1	n	n	20	n
COc1ccc(OC)c(NC(=O)c2cc(-c3cc(Cl)ccc3O)n[nH]2)c1	n	n	33.2	n
CCNC(=S)Nc1ccc(NC(=O)c2ccccc2O)cc1	n	n	n	n
C=CCN1C(=O)[C@@H]2Cc3c([nH]c4ccccc34)C(c3ccc(O)cc3)N2C1=S (stereo partly specified)	n	n	21.2	n
C/C(=N\NC(=O)c1cc([N+](=O)[O-])cc([N+](=O)[O-])c1)c1ccco1	n	n	n	n
CC(=O)Nc1cccc(NC(=O)CSc2nnc(NC(=O)C3CC3)s2)c1	n	n	n	n
Cc1[nH]c2ccccc2c1C(=O)CSC(=S)N(C)C	n	n	16.4	n
COc1cccc(NCc2cc(=O)oc3cc(C)c(O)cc23)c1	n	x	n	n
Cc1cc(C)cc(N(C(C)C(=O)N2CCCC2)S(C)(=O)=O)c1 (stereo unspecified)	n	n	n	n
COc1ccc(NC(=O)C(c2ccc(C)cc2)N(C)C(=O)CC2NC(=O)NC2=O)cc1 (stereo unspecified)	n	n	12	n
COc1cc([N+](=O)[O-])ccc1NC(=O)Nc1ccc2c(c1)OCCO2	n	n	n	n
Oc1ccccc1/C=N/n1c2ccccc2c2ccccc21	n	n	19	n
Cc1cc(O)c(-c2cc(C(=O)NCc3ccc4c(c3)OCO4)[nH]n2)cc1C	n	n	n	n
O=C1CCCC(=O)C1=C1SCCCS1	n	n	11	n
SMILES	T cell HTS	Rtt109 HAT inh	NR3A LBD binder	JMJD2C inh
CCOc1ccc(-c2cc(N)n(S(=O)(=O)c3ccc(OC)c(OC)c3)n2)cc1	n	n	n	n
CCOC(=O)c1c(S(=O)(=O)NCc2ccco2)c(C)n(C)c1C	n	n	n	n
O=C(c1ccccc1)c1nn(-c2ccccc2)c(=O)cc1C(F)(F)F	n	n	12	n
O=C(Nc1ccc(Br)cc1F)c1ccc2c(c1)N(Cc1ccccc1)C(=O)CS2=O (stereo unspecified)	n	n	14.4	n
CN(C)c1ccc(NC(=O)c2sc(SCC(=O)Nc3nccs3)nc2N)cc1	n	n	n	n
S=C(NNc1ccnc2cc(Cl)ccc12)Nc1ccc(Cl)cc1Cl	n	n	15	n
O=C(C1=C(O)C(=O)N(c2ncccn2)C1c1ccc(Cl)cc1)c1ccco1 (stereo unspecified)	n	n	n	n
CCOC(=O)N1CCC(c2nc3ccccc3[nH]2)CC1	n	n	n	53.4
O=[N+]([O-])c1ccc(/C=N/Nc2cc(Cl)nc(-c3ccccc3)n2)cc1	n	n	n	n
Cc1cc(C)c2nc(NC(=O)c3cccc(S(=O)(=O)N4CCc5ccccc54)c3)sc2c1	n	n	10.2	n
CC1CCCC(NC(=O)C2CC(=O)N(Cc3ccccc3)C2)C1C (stereo unspecified)	n	n	n	n
COc1ccc(NC(=O)c2cccnc2NCCc2ccccc2)cc1	n	n	18	n
